According to ChEMBL document CHEMBL4602720, “Degradation versus Inhibition: Development of Proteolysis-Targeting Chimeras for Overcoming Statin-Induced Compensatory Upregulation of 3-Hydroxy-3-methylglutaryl Coenzyme A Reductase” (J Med Chem, 2020):
Calls of active or inactive are those of the source. The calls are words filed in the database; no cut-off is given here.

What was measured:
[1] = target: T1, Protein cereblon/3-hydroxy-3-methylglutaryl-coenzyme A reductase (Cricetulus griseus) (UniProt P00347+G3H338); assay: Protac activity at CRBN/HMGCR in Insig-1/Insig-2 deficient Chinese hamster SRD15 cells assessed as HMGCR level at 1 uM after 16 hrs in presence of 0.1 uM pomalidomide by immunoblotting analysis (reference value: 1)
Target sequence in this assay (G3H338 1-445 partner): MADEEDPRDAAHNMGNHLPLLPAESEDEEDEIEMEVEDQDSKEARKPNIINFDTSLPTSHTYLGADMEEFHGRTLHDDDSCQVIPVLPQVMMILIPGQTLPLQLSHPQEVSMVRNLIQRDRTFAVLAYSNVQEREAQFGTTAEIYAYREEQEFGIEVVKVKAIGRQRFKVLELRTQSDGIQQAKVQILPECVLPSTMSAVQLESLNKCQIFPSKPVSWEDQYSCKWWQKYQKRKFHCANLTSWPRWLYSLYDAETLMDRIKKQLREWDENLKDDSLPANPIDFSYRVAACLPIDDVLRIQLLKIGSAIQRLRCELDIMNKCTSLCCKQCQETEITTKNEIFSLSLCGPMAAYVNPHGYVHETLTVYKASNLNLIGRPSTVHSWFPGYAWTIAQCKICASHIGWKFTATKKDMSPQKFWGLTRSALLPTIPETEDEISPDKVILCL
Target sequence in this assay (P00347 whole entry): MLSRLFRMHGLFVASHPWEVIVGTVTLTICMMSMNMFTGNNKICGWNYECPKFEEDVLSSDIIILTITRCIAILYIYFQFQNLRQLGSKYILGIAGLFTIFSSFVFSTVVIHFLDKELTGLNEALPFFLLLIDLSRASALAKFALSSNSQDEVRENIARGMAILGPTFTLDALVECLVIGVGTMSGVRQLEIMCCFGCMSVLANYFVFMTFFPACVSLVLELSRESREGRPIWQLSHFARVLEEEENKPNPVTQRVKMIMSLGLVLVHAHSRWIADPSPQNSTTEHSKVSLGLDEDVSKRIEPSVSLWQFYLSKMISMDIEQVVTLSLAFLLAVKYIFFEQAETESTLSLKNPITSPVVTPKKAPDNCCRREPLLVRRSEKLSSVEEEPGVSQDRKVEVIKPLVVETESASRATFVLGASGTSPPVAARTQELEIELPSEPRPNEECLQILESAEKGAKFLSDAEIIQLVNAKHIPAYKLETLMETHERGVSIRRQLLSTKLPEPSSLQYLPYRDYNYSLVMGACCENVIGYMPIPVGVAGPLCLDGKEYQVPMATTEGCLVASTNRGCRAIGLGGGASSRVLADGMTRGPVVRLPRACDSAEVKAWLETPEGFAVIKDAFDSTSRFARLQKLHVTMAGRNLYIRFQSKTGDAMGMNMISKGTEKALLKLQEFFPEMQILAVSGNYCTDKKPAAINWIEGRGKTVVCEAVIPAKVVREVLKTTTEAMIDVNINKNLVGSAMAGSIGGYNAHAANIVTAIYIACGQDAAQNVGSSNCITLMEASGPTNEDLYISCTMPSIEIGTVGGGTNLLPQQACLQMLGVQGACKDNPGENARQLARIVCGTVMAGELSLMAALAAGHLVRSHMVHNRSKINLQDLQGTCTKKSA

[2] = target: T1, Protein cereblon/3-hydroxy-3-methylglutaryl-coenzyme A reductase (Cricetulus griseus); assay: Protac activity at CRBN/HMGCR in Insig-1/Insig-2 deficient Chinese hamster SRD15 cells assessed as induction of HMGCR degradation at 1 uM preincubated for 16 hrs followed by addition of proteasome inhibitor MG132 and further incubated for 3 hrs by Western blot analysis
Summary of the method: (§1)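 SRD15 cells treated with 1 μM degrader for 16 h, then for 3 h with 10 μM MG132 or with MLN-4924 at the indicated concentrations. HMGCR by immunoblot.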

[3] = target: T2, 3-hydroxy-3-methylglutaryl-coenzyme A reductase (Homo sapiens) (UniProt P04035); assay: Inhibition of GFP-labelled HMGCR (unknown origin) expressed in lentivirus Chinese hamster SRD15 cells assessed as reduction in cholesterol biosynthesis at 1 uM after 16 hrs by Hoechst staining based laser-scanning microscopic method; format: cell-based
T2 sequence (whole entry): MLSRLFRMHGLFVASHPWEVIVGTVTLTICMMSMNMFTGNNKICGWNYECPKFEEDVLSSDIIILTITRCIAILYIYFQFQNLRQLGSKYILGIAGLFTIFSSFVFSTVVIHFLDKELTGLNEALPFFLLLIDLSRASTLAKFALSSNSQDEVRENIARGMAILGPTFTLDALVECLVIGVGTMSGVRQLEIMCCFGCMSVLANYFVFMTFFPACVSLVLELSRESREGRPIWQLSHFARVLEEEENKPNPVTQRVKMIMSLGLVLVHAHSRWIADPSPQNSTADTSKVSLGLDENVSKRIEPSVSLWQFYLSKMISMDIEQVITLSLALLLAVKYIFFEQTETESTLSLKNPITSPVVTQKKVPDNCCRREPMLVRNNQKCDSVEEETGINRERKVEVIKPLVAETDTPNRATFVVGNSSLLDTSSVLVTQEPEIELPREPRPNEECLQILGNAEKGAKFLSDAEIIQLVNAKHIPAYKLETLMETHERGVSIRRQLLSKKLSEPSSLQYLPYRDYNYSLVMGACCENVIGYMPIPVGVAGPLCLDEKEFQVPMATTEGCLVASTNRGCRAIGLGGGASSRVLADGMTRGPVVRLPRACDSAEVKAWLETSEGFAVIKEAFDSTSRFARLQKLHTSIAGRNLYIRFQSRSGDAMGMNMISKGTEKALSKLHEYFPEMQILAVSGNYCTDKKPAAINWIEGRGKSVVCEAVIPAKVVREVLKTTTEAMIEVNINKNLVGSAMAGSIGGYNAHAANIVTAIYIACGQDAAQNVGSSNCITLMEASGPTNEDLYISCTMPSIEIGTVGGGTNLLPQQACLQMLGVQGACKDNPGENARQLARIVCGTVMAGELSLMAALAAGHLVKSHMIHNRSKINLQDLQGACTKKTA

[4] = target: T3, Protein cereblon/3-hydroxy-3-methylglutaryl-coenzyme A reductase (Homo sapiens) (UniProt P04035+Q96SW2); assay: Protac activity at CRBN/HMGCR in human Huh7 cells assessed as induction of HMGCR degradation at 0.01 to 1 uM after 16 hrs by Western blot analysis; format: cell-based; settings: Huh-7
[5] = target: T1, Protein cereblon/3-hydroxy-3-methylglutaryl-coenzyme A reductase (Cricetulus griseus); assay: Protac activity at human Flag-tagged CRBN YW/AA mutant /T7-tagged HMGCR transfected in Insig-1/Insig-2 deficient Chinese hamster SRD15 cells assessed as induction of HMGCR degradation at 0.01 to 1 uM after 16 hrs by immunoblotting analysis
[6] = target: T3, Protein cereblon/3-hydroxy-3-methylglutaryl-coenzyme A reductase (Homo sapiens); assay: Protac activity at human Flag-tagged CRBN/T7-tagged HMGCR transfected in Insig-1/Insig-2 deficient Chinese hamster SRD15 cells assessed as induction of HMGCR degradation at 0.01 to 1 uM after 16 hrs by immunoblotting analysis
Summary of the method: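 SRD15 cells co-transfected with T7-HMGCR and Flag-CRBN (wild type or YW/AA mutant), then treated with DMSO or 1 μM compound for 16 h; transfected HMGCR measured by immunoblotting.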

[7] = target: T1, Protein cereblon/3-hydroxy-3-methylglutaryl-coenzyme A reductase (Cricetulus griseus); assay: Protac activity at CRBN/HMGCR in Insig-1/Insig-2 deficient Chinese hamster SRD15 cells assessed as induction of HMGCR degradation at 1 uM after 16 hrs by immunoblotting analysis relative to control
Summary of the method: (§2)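 Dose-response in SRD15 cells in Medium A with 5% FBS, 16 h treatment, DMSO final 0.1% or lower. RIPA lysates immunoblotted for HMGCR. HMGCR densitometry normalized to actin, with the DMSO group set to 1. Three repeats. DC50 is taken from a dose-response fit of the semi-quantitative blots, mean of 3 independent experiments.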

[8] = target: T1, Protein cereblon/3-hydroxy-3-methylglutaryl-coenzyme A reductase (Cricetulus griseus); assay: Protac activity at CRBN/HMGCR in Insig-1/Insig-2 deficient Chinese hamster SRD15 cells assessed as increase in ubiquitination level of HMGCR at 1 uM incubated for 4 hrs in presence of MG132 by Western blot analysis
Summary of the method: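 SRD15 cells given DMSO or 1 μM degrader together with 10 μM MG132 for 4 h. Lysates probed by immunoblot with P4D1 anti-ubiquitin antibody for high-molecular-weight HMGCR smears.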

[9] = target: T3, Protein cereblon/3-hydroxy-3-methylglutaryl-coenzyme A reductase (Homo sapiens); assay: Protac activity at human Flag-tagged CRBN/T7-tagged HMGCR expressed in Chinese hamster SRD15 cells transfected with HA-tagged ubiquitin assessed as increase in HMGCR immunoprecipitation 1 uM preincubated for 16 hrs followed by MG132 addition addition and measured after 5 hrs by Western blot analysis; format: cell-based
[10] = target: T3, Protein cereblon/3-hydroxy-3-methylglutaryl-coenzyme A reductase (Homo sapiens); assay: (§3) Protac activity at human Flag-tagged CRBN/T7-tagged HMGCR expressed in Chinese hamster SRD15 cells transfected with HA-tagged ubiquitin assessed as increase in HMGCR immunoprecipitation 1 uM incubated for 16 hrs followed by pomalidomide addition addition and measured after 5 hrs in presence of MG132 by Western blot analysis; format: cell-based
[11] = target: T1, Protein cereblon/3-hydroxy-3-methylglutaryl-coenzyme A reductase (Cricetulus griseus); assay: Protac activity at CRBN/HMGCR in Insig-1/Insig-2 deficient Chinese hamster SRD15 cells assessed as induction of HMGCR degradation at 1 uM preincubated for 16 hrs followed by addition of neddylation inhibitor MLN4924 and further incubated for 3 hrs by Western blot analysis; summary of the method: as §1
Target sequence in this assay (G3H338 1-445 partner): as the sequence (G3H338 1-445 partner) above
Target sequence in this assay (P00347 whole entry): as the sequence (P00347 whole entry) above

[12] = target: T3, Protein cereblon/3-hydroxy-3-methylglutaryl-coenzyme A reductase (Homo sapiens); assay: as §3, with “atorvastatin” for “pomalidomide”; format: cell-based
[13] = target: T1, Protein cereblon/3-hydroxy-3-methylglutaryl-coenzyme A reductase (Cricetulus griseus); assay: Protac activity at CRBN/HMGCR in 5'-GGAAGUCGAAGACCAAGAU-3' siRNA transfected in Insig-1/Insig-2 deficient Chinese hamster SRD15 cells assessed as induction of HMGCR degradation at after 16 hrs by immunoblotting analysis
Summary of the method: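 SRD15 cells (Insig-1/Insig-2-deficient CHO-7) in Medium A with 5% FBS at 37 °C, 5% CO2; transfected with negative-control or Crbn-targeting siRNA duplexes for 48 h, then given 1 μM degrader for 16 h. HMGCR by SDS-PAGE immunoblot of RIPA lysates. Knockdown efficiency checked by qRT-PCR against hamster GAPDH, comparative CT method. n = 3 independent experiments.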
Target sequence in this assay (G3H338 1-445 partner): as the sequence (G3H338 1-445 partner) above
Target sequence in this assay (P00347 whole entry): as the sequence (P00347 whole entry) above

[14] = target: T1, Protein cereblon/3-hydroxy-3-methylglutaryl-coenzyme A reductase (Cricetulus griseus); assay: Protac activity at CRBN/HMGCR in Insig-1/Insig-2 deficient Chinese hamster SRD15 cells assessed as HMGCR level at 0.01 uM after 16 hrs by immunoblotting analysis (reference value: 1); summary of the method: as §2
Target sequence in this assay (G3H338 1-445 partner): as the sequence (G3H338 1-445 partner) above
Target sequence in this assay (P00347 whole entry): as the sequence (P00347 whole entry) above

T3 sequence (Q96SW2 whole entry, looked up, one chain of several): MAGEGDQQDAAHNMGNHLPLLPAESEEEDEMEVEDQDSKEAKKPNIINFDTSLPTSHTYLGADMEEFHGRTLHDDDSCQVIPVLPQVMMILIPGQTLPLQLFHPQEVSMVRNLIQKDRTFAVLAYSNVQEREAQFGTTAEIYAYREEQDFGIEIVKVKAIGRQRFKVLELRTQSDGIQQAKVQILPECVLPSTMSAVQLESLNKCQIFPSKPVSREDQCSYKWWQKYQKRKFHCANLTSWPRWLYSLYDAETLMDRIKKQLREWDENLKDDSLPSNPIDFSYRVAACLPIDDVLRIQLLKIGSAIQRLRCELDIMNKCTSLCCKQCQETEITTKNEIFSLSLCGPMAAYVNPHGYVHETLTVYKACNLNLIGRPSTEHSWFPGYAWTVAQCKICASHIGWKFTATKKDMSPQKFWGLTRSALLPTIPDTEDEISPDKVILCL

For `CC(C)c1c(C(=O)Nc2ccccc2)c(-c2cccc(OCCCc3cn(CCOCCOCCOCCOCCNc4cccc5c4C(=O)N(C4CCC(=O)NC4=O)C5=O)nn3)c2)c(-c2ccc(F)cc2)n1CC[C@@H](O)C[C@@H](O)CC(=O)O` (some centres undefined), the fold change (FC) [1] was 0.4, the Activity [2] was “inactive” and the inhibition [3] was “Active”. The Activity [4] was “Active”, the Activity [5] was “inactive” and the Activity [6] was “Active”. The Activity [7] was 70%, the Activity [8] was “Active” and the Activity [9] was “Active”. The Activity [10] was “inactive”, the Activity [11] was “inactive” and the Activity [12] was “inactive”. The Activity [13] was “inactive” and the fold change (FC) [14] was 0.8.
